Experimental data reported in ChEMBL document CHEMBL3407460, “Synthesis of novel thiazole-based 8,9-dihydro-7H-pyrimido[4,5-b][1,4]diazepines as potential antitumor and antifungal agents” (2015).

Experiments:
Assay type in all cases: functional
[1] = system: CCRF-CEM; experiment: Antitumor activity against human CCRF-CEM cells after 48 hrs by Sulforhodamine B assay; settings: for CC50: read-out: LC50 (the source's name)
Summary of the method: (§1)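 NCI 60-cell-line screen. Secondary five-dose test at 100, 10, 1.0, 0.1 and 0.01 µM with continuous drug exposure for 48 h. Cell growth was estimated by sulforhodamine B protein staining. […] LC50 was also reported.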

[2] = system: A549; experiment: Antitumor activity against human A549 cells after 48 hrs by Sulforhodamine B assay; settings: A549, 48 h; for CC50: read-out: LC50 (the source's name); summary of the method: as §1
[3] = Antitumor activity against human HCC2998 cells after 48 hrs by Sulforhodamine B assay; settings: HCC 2998, 48 h; for CC50: read-out: LC50 (the source's name); summary of the method: as §1
[4] = Antitumor activity against human SF295 cells after 48 hrs by Sulforhodamine B assay; settings: SF-295, 48 h; for CC50: read-out: LC50 (the source's name); summary of the method: as §1
[5] = Antitumor activity against human UACC257 cells after 48 hrs by Sulforhodamine B assay; settings: UACC-257, 48 h; for CC50: read-out: LC50 (the source's name); summary of the method: as §1
[6] = Antitumor activity against human OVCAR5 cells after 48 hrs by Sulforhodamine B assay; settings: OVCAR-5, 48 h; summary of the method: as §1
[7] = Antitumor activity against human SKOV3 cells after 48 hrs by Sulforhodamine B assay; settings: SK-OV-3, 48 h; for CC50: read-out: LC50 (the source's name); summary of the method: as §1
[8] = Antitumor activity against human PC3 cells after 48 hrs by Sulforhodamine B assay; settings: PC-3, 48 h; for CC50: read-out: LC50 (the source's name); summary of the method: as §1

SMILES | GI50 [1] | CC50 [1] | GI50 [2] | CC50 [2] | GI50 [3] | CC50 [3] | GI50 [4] | CC50 [4] | GI50 [5] | CC50 [5] | GI50 [6] | LC50 [6] | GI50 [7] | CC50 [7] | GI50 [8] | CC50 [8]
Cc1ccc(C2=Nc3c(N)ncnc3NC(c3sc(Cl)nc3Cl)C2)cc1 (configuration not stated) | 3.21 µM | > 100 µM | 5.02 µM | 52.5 µM | 10.3 µM | 46.8 µM | 3.06 µM | 36.4 µM | 6.76 µM | 48.6 µM | 10.2 µM | 46.8 µM | 3.6 µM | 43 µM | 5.89 µM | 73.1 µM
Nc1ncnc2c1N=C(c1ccc3c(c1)OCO3)CC(c1sc(Cl)nc1Cl)N2 (configuration not stated) | 3.02 µM | > 100 µM | 6.47 µM | > 100 µM | 6.11 µM | 48.8 µM | 2.21 µM | 39.8 µM | 14.6 µM | > 100 µM | 6.03 µM | > 100 µM | 2.78 µM | > 100 µM | 5.15 µM | > 100 µM
